Screens deposited in PubChem BioAssay by several laboratories.
DNA FID counter: counter-screen for HCV NS3 helicase inhibitors: DNA intercalator displacement; DNA fluorescent intercalator displacement, fluorescence; inhibition, % at 7.9 µM; 290,000 tested, 0.17% active; in the data active = inhibition above about 37%;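 note: higher means more ethidium bromide displaced from hairpin DNA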
pCIP destab: p/CIP protein destabilization. F442A p/CIP-EGFP cells, EGFP fluorescence, 16 h. decrease of EGFP signal, % at 10 µM. 290,000 tested, 0.01% active;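 active = EGFP signal decrease of at least 30% at 10 µM or well 3 SD below plate mean, unless failing retest; inactive = the rest, including hits failing retest or dose response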
GPR7 antag: human neuropeptides B/W receptor 1 antagonism; P48145; GPR7-expressing cells, fluorescence antagonist assay; inhibition, % at 4.4 µM; 290,000 tested, 1.1% active; in the data active = inhibition above about 16%, passing the limit was not always enough;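 note: cells stimulated with the agonist NPW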
Target sequence (P48145 whole entry, looked up): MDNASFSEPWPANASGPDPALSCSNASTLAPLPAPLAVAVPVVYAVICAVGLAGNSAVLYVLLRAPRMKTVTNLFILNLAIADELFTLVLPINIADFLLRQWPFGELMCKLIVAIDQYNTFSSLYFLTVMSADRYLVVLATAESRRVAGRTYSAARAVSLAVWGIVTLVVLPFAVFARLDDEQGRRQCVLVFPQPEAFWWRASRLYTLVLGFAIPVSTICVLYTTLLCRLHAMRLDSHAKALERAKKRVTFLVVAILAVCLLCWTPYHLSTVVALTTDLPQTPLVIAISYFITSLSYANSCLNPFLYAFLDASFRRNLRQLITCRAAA
NS3 helicase inh: blocks Hepatitis C virus NS3 helicase unwinding. inhibition, % at 10.9 µM. 290,000 tested, 0.56% active. NS3 helicase DNA unwinding, Cy5 molecular beacon fluorescence. AID 1800;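 active = inhibition above the mean of all tested compounds plus 3 SD, set per campaign, cut at about 35% in these data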
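test system = hepatitis C virus NS3 helicase domain fragment enzyme | reagent = annealed dual-labelled DNA beacon duplex, ATP-started | times = 1 h at 25 °C | detection = Cy5 fluorescence, 0 and 60 min reads | read-out basis = percent inhibition from t60/t0 fluorescence ratio | control set = DMSO and thioflavine S | replication = one well per compound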
core dimer inh: blocks dimerization of HCV core protein; TR-FRET GST/Flag-core106 dimerization, 1536-well; inhibition, % at 5 µM; 300,000 tested, 0.33% active; AID 1899;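 active = inhibition above the mean of all tested compounds plus 3 SD, set per screening campaign, cut at about 45% in these data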
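Material: GST/Flag-tagged HCV core106 proteins. Incubation: 4 h, 22.5 °C incubation. Read-out basis: inhibition (%) from 671 over 617 nm ratio. Measured by: TR-FRET, excitation 340 nm, emission 617 and 671 nm.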
Hits are given with their value; – = inactive; · = no result given. Only some compounds are listed: those with a hit (about 1.9% of all), similar ones and a draw of the others.

SMILES | DNA FID counter | pCIP destab | GPR7 antag | NS3 helicase inh | core dimer inh
N#Cc1c(NC(=O)CSc2ncnc3sccc23)oc(-c2ccco2)c1-c1ccco1 | – | – | – | – | 50
S=c1nc[nH]c2c1sc1nc(N3CCOCC3)c3c(c12)CCCC3 | – | – | – | – | 61.1
N#C/C(=C/c1cn(-c2ccccc2)nc1-c1cccc(S(=O)(=O)N2CCCC2)c1)C(=O)NCc1ccco1 | – | – | – | – | 71.0
CCCCOc1ccc(C(=O)NCC(=O)NCC2CCCO2)cc1 (configuration not stated) | – | – | – | – | –
CCc1ccccc1-n1ncc(C(=O)Nc2ccccc2OC)c1C | – | – | – | – | –
CC(C)(CNC(=O)CC1C(=O)NCCN1Cc1cccc(F)c1F)N1CCOCC1 (configuration not stated) | – | – | – | – | –
COc1ccc(-c2cc3c(=O)n(CC(=O)NCCCN4CCC(N5CCCCC5)CC4)nc(C)n3n2)cc1 | 41.6 | – | – | – | –
O=C(N/N=C/c1ccccn1)c1sc2ccccc2c1Cl | – | – | 19 | – | –
CCN(CC)c1nc2cc(OC)ccc2cc1C#N | – | – | – | – | 54.7
COc1ccc(N(CC(=O)Nc2ccccc2C(F)(F)F)C2=NC3CS(=O)(=O)CC3S2)cc1 (configuration not stated) | – | – | – | – | –
N#Cc1c(NC(=O)CN2CCN(S(=O)(=O)c3ccc4c(c3)OCCO4)CC2)sc2c1CCC2 | – | – | – | – | 70.8
Cn1cc(C(=O)c2cccc(Cl)c2)cc1C#N | – | – | – | – | –
CCN1CCN(C(=S)Nc2ccc3nc(N4CCN(CC)CC4)cc(C)c3c2)CC1 | 46.4 | – | – | – | –
CCc1ccc(-c2nc(CN3CCC(C(=O)N4CCN(c5ccccc5)CC4)CC3)c(C)o2)cc1 | – | – | 23.4 | – | –
COc1ccc(-n2c(-c3ccccc3)nc(=S)c3c2CCCC3)cc1 | – | – | – | – | 77.1
COc1ccc2nc(/C(C#N)=C\c3ccc(Oc4ccc([N+](=O)[O-])cn4)cc3)[nH]c2c1 | – | – | – | – | 58
CC(=O)NNC(=O)CN1C(=O)/C(=C/c2ccccc2)SC1=S | – | – | 21 | – | –
Cn1c(-c2ccc(Cl)nc2)nc2cc(Cl)ccc21 | – | – | – | – | –
CC(=O)Nc1ccc(-c2cc3ccccc3o2)cc1 | – | – | 19.8 | – | –
NC(=O)c1c(NC(=O)CN2CCN(S(=O)(=O)c3ccccc3)CC2)sc2c1CCC2 | · | · | · | · | 47.5
COc1ccc(N(CC(=O)N/N=C/c2ccc(-c3ccc([N+](=O)[O-])cc3)o2)S(=O)(=O)c2ccc(C)cc2)cc1Cl | – | – | – | – | 63.0
CSCCC(=O)N1CCC(CCC(=O)NC2CC2)CC1 | – | – | – | – | –
CCOC(=O)c1[nH]c(C)c(CN(C(C)=O)c2ccc(OCC)cc2)c1C | – | – | 22.1 | – | –
CCc1ccc(N2CSC3=C(C#N)C(c4cccs4)CC(=O)N3C2)cc1 (configuration not stated) | – | – | – | – | –
CC(=O)Nc1ccc(/C=N/NC(=O)c2cc(-c3ccco3)nc3ccccc23)cc1 | – | – | – | – | –
SMILES | DNA FID counter | pCIP destab | GPR7 antag | NS3 helicase inh | core dimer inh
Cc1ccc(C)c(OCCCNCc2ccccc2)c1 | – | – | – | – | –
COC(=O)c1c(NC(=O)CN2CCC3(O)CCCCC3C2c2ccc(OC)cc2OC)sc(C)c1C (configuration not stated) | – | – | – | – | –
CCN(CC)S(=O)(=O)c1cc(C(=O)Nc2cccnc2Cl)ccc1Cl | – | – | – | – | –
Cc1cc(C2C(C#N)=C(N)SC(N)=C2C#N)c(C)s1 | – | – | – | – | 51
COc1ccc(CC(=O)N2CCc3cc(OC)c(OC)cc3C2O)cc1OC (configuration not stated) | – | – | – | – | –
CC(C)(C)CC(C)(C)NC(=S)Nc1ccc(S(=O)(=O)N2CCOCC2)cc1 | – | – | – | – | –
CCOc1cc2c(cc1OC)C(NC(=O)c1ccco1)CC2=O (configuration not stated) | – | – | – | – | –
CCC(=O)N1CCN(c2ccc(NC(=S)NC(=O)c3cc4ccccc4o3)cc2)CC1 | – | – | – | – | ·
CCN(C1CCS(=O)(=O)C1)S(=O)(=O)c1ccc(OC)c(OC)c1 (configuration not stated) | · | · | · | · | –
O=c1cc(CSc2n[nH]c(-c3ccncc3)n2)nc2sccn12 | – | – | – | – | 53
COc1ccc(OCC(O)CNC2CCCC2)cc1 (configuration not stated) | – | – | – | – | ·
CCN(C1CCCCC1)S(=O)(=O)c1ccc(S(=O)(=O)NCc2ccncc2)cc1 | – | – | 21 | – | –
CC(C)=CCC/C(C)=C/CCC(C)NCCN1CCNCC1 (configuration not stated) | – | – | 24 | – | –
COC(=O)CC1(C(=O)OC)Oc2ccc(Br)cc2C(=O)N1c1ccc(Br)cc1Cl (configuration not stated) | – | – | – | – | –
O=C(CSc1nc2ccccc2c(=O)[nH]1)Nc1ccc(C(=O)O)cc1 | – | – | 20.1 | – | –
CCOC(=O)C1CCN(C(=O)C2CCN(S(=O)(=O)N3CCC4(CC3)OCCO4)CC2)CC1 | – | – | – | – | –
CCn1c(SCC(=O)NNC(=O)c2ccc(C)cc2)nnc1C1CC1 | – | – | – | – | –
Cc1ccc2nc(N3CCN(S(=O)(=O)c4ccc5c(c4)OCCO5)CC3)c(C#N)cc2c1 | – | – | – | – | 59.2
Cc1[nH]nc2c1C(c1ccsc1C)C(C#N)=C(N)O2 (configuration not stated) | – | – | – | – | –
CCCC1Nc2ccc(C(=O)O)cc2C2C=CCC12 (configuration not stated) | – | – | – | – | –
O=C(O)c1ccc(S(=O)(=O)N(Cc2ccccc2)Cc2ccccc2)cc1 | – | – | – | – | –
CCCCN(CC)CCNC(=S)Nc1ccc2nc(N3CCN(C)CC3)cc(C)c2c1 | 43.0 | – | – | – | –
O=C(Cc1ccc(Cl)cc1Cl)Nc1ccc(OC(F)F)c(Cl)c1 | – | – | – | – | –
COc1ccccc1/C=C(/C(=O)OCC(=O)NCc1ccccc1)c1ccccc1 | – | – | – | – | –
Cc1ccc(C)c(S(=O)(=O)N2CCCOC2CNC(=O)C(=O)NC2CCCC2)c1 (configuration not stated) | – | – | – | – | –
SMILES | DNA FID counter | pCIP destab | GPR7 antag | NS3 helicase inh | core dimer inh
COc1ccc(NC(=O)CSC2=C(C#N)C(c3ccco3)C(C(=O)Nc3nc4ccccc4s3)=C(C)N2)cc1 (configuration not stated) | – | · | – | – | 47.7
CCOC(=O)N1CCN(C/C(Cl)=C/c2ccccc2)CC1 | – | – | – | – | –
C=CCn1c(CNC(=O)c2ccccc2F)nnc1SCC(=O)N1CCOCC1 | – | – | – | – | –
CN1CCN(C(=O)CSc2nc(-c3cccs3)ccc2C#N)CC1 | – | – | – | – | 53.0
O=C(O)c1ccc(S(=O)(=O)Nc2ccc(O)c(Sc3nc4ccccc4s3)c2)cc1 | – | – | – | – | –
Cc1[nH]nc2c1C(c1ccc(F)cc1)C(C#N)=C(N)O2 (configuration not stated) | – | – | – | – | –
COc1cc2nc(=S)n(CCCN3CCOCC3)c(N)c2cc1OC | 45 | – | – | – | ·
